From ChEMBL document CHEMBL1938381, “Design, synthesis, and structure-activity relationship studies of conformationally restricted mutilin 14-carbamates” (2012)
Values after ≈ are worked out from the molar mass of the structure shown.

What was measured:
Assay type in all cases: functional
Staphylococcus aureus [1] = test: Antibacterial activity against methicillin-susceptible Staphylococcus aureus by agar microdilution method
Procedure, shortened: (§1)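 MIC by agar microdilution following NCCLS standard M7-A6 (2003), tested against clinical isolates: MRSA n = 6, MRSE n = 5, MSSA n = 5, MSSE n = 5; values given as a single MIC or a range across isolates.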

Streptococcus pneumoniae = test: Antibacterial activity against Streptococcus pneumoniae by agar microdilution method
Procedure, shortened: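 MIC read by agar microdilution following NCCLS standard M7-A6 (2003), against a panel of 3 Streptococcus pneumoniae clinical isolates. Values in µg/mL, given as a range where the isolates differed.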

[2] = test system: Staphylococcus epidermidis; test: Antibacterial activity against methicillin-resistant Staphylococcus epidermidis by agar microdilution method; procedure, shortened: as §1
[3] = test system: Staphylococcus epidermidis; test: Antibacterial activity against methicillin-susceptible Staphylococcus epidermidis by agar microdilution method; procedure, shortened: as §1
Staphylococcus aureus [4] = test: Antibacterial activity against methicillin-resistant Staphylococcus aureus by agar microdilution method; procedure, shortened: as §1

Row | SMILES | MIC (Staphylococcus aureus [1]) | MIC (Streptococcus pneumoniae) | MIC [2] | MIC [3] | MIC (Staphylococcus aureus [4])
1 | C=C[C@]1(C)C[C@@H](OC(=O)N2Cc3c(OC)cccc3C2=O)[C@]2(C)[C@H](C)CC[C@]3(CCC(=O)[C@H]32)[C@@H](C)[C@@H]1O | 2 µg/mL (≈ 3.92 µM) | 4 µg/mL (≈ 7.85 µM) | 2 µg/mL (≈ 3.92 µM) | 2 µg/mL (≈ 3.92 µM) | 2 µg/mL (≈ 3.92 µM)
2 | C=C[C@]1(C)C[C@@H](OC(=O)N2Cc3c(cccc3[N+](=O)[O-])C2=O)[C@]2(C)[C@H](C)CC[C@]3(CCC(=O)[C@H]32)[C@@H](C)[C@@H]1O | 0.5 µg/mL (≈ 0.953 µM) | 0.5 µg/mL (≈ 0.953 µM) | 0.5 µg/mL (≈ 0.953 µM) | 0.5 µg/mL (≈ 0.953 µM) | 0.5 µg/mL (≈ 0.953 µM)
3 | C=C[C@]1(C)C[C@@H](OC(=O)N2Cc3ccc([N+](=O)[O-])cc3C2=O)[C@]2(C)[C@H](C)CC[C@]3(CCC(=O)[C@H]32)[C@@H](C)[C@@H]1O | 0.5 µg/mL (≈ 0.953 µM) | 0.5 µg/mL (≈ 0.953 µM) | 0.5 µg/mL (≈ 0.953 µM) | 0.5 µg/mL (≈ 0.953 µM) | 0.5 µg/mL (≈ 0.953 µM)
4 | C=C[C@]1(C)C[C@@H](OC(=O)N2Cc3cc(N4CCOCC4)ccc3C2=O)[C@]2(C)[C@H](C)CC[C@]3(CCC(=O)[C@H]32)[C@@H](C)[C@@H]1O | 0.5 µg/mL (≈ 0.885 µM) | 0.5 µg/mL (≈ 0.885 µM) | 0.5 µg/mL (≈ 0.885 µM) | 0.5 µg/mL (≈ 0.885 µM) | 0.5 µg/mL (≈ 0.885 µM)
5 | C=C[C@]1(C)C[C@@H](OC(=O)N2Cc3cc(N4CCCCC4)ccc3C2=O)[C@]2(C)[C@H](C)CC[C@]3(CCC(=O)[C@H]32)[C@@H](C)[C@@H]1O | 2 µg/mL (≈ 3.55 µM) | 4 µg/mL (≈ 7.11 µM) | 2 µg/mL (≈ 3.55 µM) | 2 µg/mL (≈ 3.55 µM) | 2 µg/mL (≈ 3.55 µM)
6 | C=C[C@]1(C)C[C@@H](OC(=O)N2Cc3cc(NCc4ccccc4)ccc3C2=O)[C@]2(C)[C@H](C)CC[C@]3(CCC(=O)[C@H]32)[C@@H](C)[C@@H]1O | 2 µg/mL (≈ 3.42 µM) | 2 µg/mL (≈ 3.42 µM) | 2 µg/mL (≈ 3.42 µM) | 2 µg/mL (≈ 3.42 µM) | 2 µg/mL (≈ 3.42 µM)
7 | C=C[C@]1(C)C[C@@H](OC(=O)N2Cc3cc(NC(=O)C(F)(F)F)ccc3C2=O)[C@]2(C)[C@H](C)CC[C@]3(CCC(=O)[C@H]32)[C@@H](C)[C@@H]1O | 2 µg/mL (≈ 3.39 µM) | 4 µg/mL (≈ 6.77 µM) | 2 µg/mL (≈ 3.39 µM) | 2 µg/mL (≈ 3.39 µM) | 2 µg/mL (≈ 3.39 µM)
8 | C=C[C@]1(C)C[C@@H](OC(=O)N2Cc3c(N)cccc3C2=O)[C@]2(C)[C@H](C)CC[C@]3(CCC(=O)[C@H]32)[C@@H](C)[C@@H]1O | 0.0625 µg/mL (≈ 0.126 µM) | 0.0625 µg/mL (≈ 0.126 µM) | 0.0625 µg/mL (≈ 0.126 µM) | 0.0625 µg/mL (≈ 0.126 µM) | 0.0625 µg/mL (≈ 0.126 µM)
9 | C=C[C@]1(C)C[C@@H](OC(=O)N2Cc3ccc(N)cc3C2=O)[C@]2(C)[C@H](C)CC[C@]3(CCC(=O)[C@H]32)[C@@H](C)[C@@H]1O | 0.0625 µg/mL (≈ 0.126 µM) | 0.0625 µg/mL (≈ 0.126 µM) | 0.0625 µg/mL (≈ 0.126 µM) | 0.0625 µg/mL (≈ 0.126 µM) | 0.0625 µg/mL (≈ 0.126 µM)
10 | C=C[C@]1(C)C[C@@H](OC(=O)N2Cc3ccc(NC(=O)CN4CCOCC4)cc3C2=O)[C@]2(C)[C@H](C)CC[C@]3(CCC(=O)[C@H]32)[C@@H](C)[C@@H]1O | 0.5 µg/mL (≈ 0.804 µM) | 1 µg/mL (≈ 1.61 µM) | 1 µg/mL (≈ 1.61 µM) | 0.5 µg/mL (≈ 0.804 µM) | 0.5 µg/mL (≈ 0.804 µM)
11 | C=C[C@]1(C)C[C@@H](OC(=O)N2Cc3ccc(NC(=O)CN4CCN(C)CC4)cc3C2=O)[C@]2(C)[C@H](C)CC[C@]3(CCC(=O)[C@H]32)[C@@H](C)[C@@H]1O | 0.5 µg/mL (≈ 0.788 µM) | 0.5 µg/mL (≈ 0.788 µM) | 0.5 µg/mL (≈ 0.788 µM) | 0.5 µg/mL (≈ 0.788 µM) | 0.5 µg/mL (≈ 0.788 µM)
12 | C=C[C@]1(C)C[C@@H](OC(=O)N2Cc3ccc(NC(=O)CN4CCN(CCO)CC4)cc3C2=O)[C@]2(C)[C@H](C)CC[C@]3(CCC(=O)[C@H]32)[C@@H](C)[C@@H]1O | 0.5 µg/mL (≈ 0.752 µM) | 0.5 µg/mL (≈ 0.752 µM) | 0.25 µg/mL (≈ 0.376 µM) | 0.25 µg/mL (≈ 0.376 µM) | 0.5 µg/mL (≈ 0.752 µM)
13 | C=C[C@]1(C)C[C@@H](OC(=O)N2Cc3ccc(NC(=O)CCN4CCOCC4)cc3C2=O)[C@]2(C)[C@H](C)CC[C@]3(CCC(=O)[C@H]32)[C@@H](C)[C@@H]1O | 0.5 µg/mL (≈ 0.786 µM) | 0.5 µg/mL (≈ 0.786 µM) | 0.25 µg/mL (≈ 0.393 µM) | 0.25 µg/mL (≈ 0.393 µM) | 0.5 µg/mL (≈ 0.786 µM)
14 | C=C[C@]1(C)C[C@@H](OC(=O)N2Cc3ccc(NC(=O)CCN4CCN(C)CC4)cc3C2=O)[C@]2(C)[C@H](C)CC[C@]3(CCC(=O)[C@H]32)[C@@H](C)[C@@H]1O | 0.5 µg/mL (≈ 0.771 µM) | 0.5 µg/mL (≈ 0.771 µM) | 0.5 µg/mL (≈ 0.771 µM) | 0.5 µg/mL (≈ 0.771 µM) | 0.5 µg/mL (≈ 0.771 µM)
15 | C=C[C@]1(C)C[C@@H](OC(=O)N2Cc3ccc(NC(=O)CCN4CCN(CCO)CC4)cc3C2=O)[C@]2(C)[C@H](C)CC[C@]3(CCC(=O)[C@H]32)[C@@H](C)[C@@H]1O | 2 µg/mL (≈ 2.95 µM) | 4 µg/mL (≈ 5.89 µM) | 2 µg/mL (≈ 2.95 µM) | 2 µg/mL (≈ 2.95 µM) | 2 µg/mL (≈ 2.95 µM)
16 | C=C[C@]1(C)C[C@@H](OC(=O)N2Cc3c(NC(=O)[C@@H](N)C(C)C)cccc3C2=O)[C@]2(C)[C@H](C)CC[C@]3(CCC(=O)[C@H]32)[C@@H](C)[C@@H]1O.Cl | 0.5 µg/mL | 0.5 µg/mL | 0.5 µg/mL | 0.5 µg/mL | 0.5 µg/mL
17 | C=C[C@]1(C)C[C@@H](OC(=O)N2Cc3ccc(NC(=O)[C@H](C)N)cc3C2=O)[C@]2(C)[C@H](C)CC[C@]3(CCC(=O)[C@H]32)[C@@H](C)[C@@H]1O.Cl | 0.5 µg/mL | 0.5 µg/mL | 0.5 µg/mL | 0.5 µg/mL | 0.5 µg/mL
18 | C=C[C@]1(C)C[C@@H](OC(=O)N2Cc3ccc(NC(=O)[C@@H](N)C(C)C)cc3C2=O)[C@]2(C)[C@H](C)CC[C@]3(CCC(=O)[C@H]32)[C@@H](C)[C@@H]1O.Cl | 1 µg/mL | 2 µg/mL | 1 µg/mL | 1 µg/mL | 1 µg/mL
19 | C=C[C@]1(C)C[C@@H](OC(=O)N2CCc3cc(OC)ccc3C2=O)[C@]2(C)[C@H](C)CC[C@]3(CCC(=O)[C@H]32)[C@@H](C)[C@@H]1O | 1 µg/mL (≈ 1.91 µM) | 2 µg/mL (≈ 3.82 µM) | 0.5 µg/mL (≈ 0.955 µM) | 1 µg/mL (≈ 1.91 µM) | 2 µg/mL (≈ 3.82 µM)
20 | C=C[C@]1(C)C[C@@H](OC(=O)N2CCc3ccccc3C2=O)[C@]2(C)[C@H](C)CC[C@]3(CCC(=O)[C@H]32)[C@@H](C)[C@@H]1O | 0.25 µg/mL (≈ 0.506 µM) | 0.25 µg/mL (≈ 0.506 µM) | 0.25 µg/mL (≈ 0.506 µM) | 0.25 µg/mL (≈ 0.506 µM) | 0.25 µg/mL (≈ 0.506 µM)
21 | C=C[C@]1(C)C[C@@H](OC(=O)N2CCc3ccc([N+](=O)[O-])cc3C2=O)[C@]2(C)[C@H](C)CC[C@]3(CCC(=O)[C@H]32)[C@@H](C)[C@@H]1O | 1 µg/mL (≈ 1.86 µM) | 2 µg/mL (≈ 3.71 µM) | 1 µg/mL (≈ 1.86 µM) | 1 µg/mL (≈ 1.86 µM) | 1 µg/mL (≈ 1.86 µM)
22 | C=C[C@]1(C)C[C@@H](OC(=O)N2CCc3cc(OCCN4CCOCC4)ccc3C2=O)[C@]2(C)[C@H](C)CC[C@]3(CCC(=O)[C@H]32)[C@@H](C)[C@@H]1O | 0.5 µg/mL (≈ 0.803 µM) | 0.5 µg/mL (≈ 0.803 µM) | 0.5 µg/mL (≈ 0.803 µM) | 0.5 µg/mL (≈ 0.803 µM) | 0.5 µg/mL (≈ 0.803 µM)
23 | C=C[C@]1(C)C[C@@H](OC(=O)N2CCc3cc(OCCN4CCCCC4)ccc3C2=O)[C@]2(C)[C@H](C)CC[C@]3(CCC(=O)[C@H]32)[C@@H](C)[C@@H]1O | 0.5 µg/mL (≈ 0.805 µM) | 1 µg/mL (≈ 1.61 µM) | 1 µg/mL (≈ 1.61 µM) | 0.5 µg/mL (≈ 0.805 µM) | 0.5 µg/mL (≈ 0.805 µM)
24 | C=C[C@]1(C)C[C@@H](OC(=O)N2CCc3cc(OCCN4CCN(C)CC4)ccc3C2=O)[C@]2(C)[C@H](C)CC[C@]3(CCC(=O)[C@H]32)[C@@H](C)[C@@H]1O | 0.5 µg/mL (≈ 0.786 µM) | 0.5 µg/mL (≈ 0.786 µM) | 0.5 µg/mL (≈ 0.786 µM) | 0.5 µg/mL (≈ 0.786 µM) | 0.5 µg/mL (≈ 0.786 µM)
25 | C=C[C@]1(C)C[C@@H](OC(=O)N2CCc3cc(OCCCN4CCOCC4)ccc3C2=O)[C@]2(C)[C@H](C)CC[C@]3(CCC(=O)[C@H]32)[C@@H](C)[C@@H]1O | 0.5 µg/mL (≈ 0.785 µM) | 0.5 µg/mL (≈ 0.785 µM) | 0.5 µg/mL (≈ 0.785 µM) | 0.5 µg/mL (≈ 0.785 µM) | 0.5 µg/mL (≈ 0.785 µM)
26 | C=C[C@]1(C)C[C@@H](OC(=O)N2CCc3cc(OCCCN4CCCCC4)ccc3C2=O)[C@]2(C)[C@H](C)CC[C@]3(CCC(=O)[C@H]32)[C@@H](C)[C@@H]1O | 0.5 µg/mL (≈ 0.788 µM) | 0.5 µg/mL (≈ 0.788 µM) | 0.5 µg/mL (≈ 0.788 µM) | 0.5 µg/mL (≈ 0.788 µM) | 0.5 µg/mL (≈ 0.788 µM)
27 | C=C[C@]1(C)C[C@@H](OC(=O)NC(=O)c2ccc(OC)cc2)[C@]2(C)[C@H](C)CC[C@]3(CCC(=O)[C@H]32)[C@@H](C)[C@@H]1O | – | 0.0625 µg/mL (≈ 0.126 µM) | – | – | –
28 | CC(=O)NC[C@H]1CN(c2ccc(N3CCOCC3)c(F)c2)C(=O)O1 [LINEZOLID] | 0.5 µg/mL (≈ 1.48 µM) | – | – | 0.5 µg/mL (≈ 1.48 µM) | –
